These results are taken from ChEMBL document CHEMBL3102735, “Enhancing the pharmacodynamic profile of a class of selective COX-2 inhibiting nitric oxide donors” (Bioorg Med Chem, 2014).

Data set [1] in a line: Oral bioavailability in Wistar rat at 10 mg/kg by LC-MS/MS analysis. Type of data set: ADME, organism-based. As to conditions: in vivo. Put shortly: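 Male Han Wistar rats, three per route, single 10 mg/kg/5 mL dose iv or po in 5% DMSO, 5% Cremophor EL, 0.1% Tween 80 in 150 mM phosphate buffer pH 7. Jugular-vein blood sampled, plasma methanol-precipitated, parent and hydroxy metabolite quantified by LC–MS/MS in positive ESI MRM mode (LLOQ 1–15 ng/mL).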

Data set [2] can be described thus: Metabolic stability in Sprague-Dawley rat plasma assessed as compound remaining after 120 mins by LC-MS/MS analysis. Type of data set: ADME, cell-free. Particulars: read-out: Stability. Put shortly:
(§1)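 Compound (12 µL of 1 mM DMSO solution into 588 µL medium) incubated in PBS pH 7.4, pepsin-free SGF pH 1.5, or EDTA rat plasma. Aliquots taken at 0, 30, 60, 120 min and quenched with ice-cold acetonitrile containing internal standard; parent remaining as percent.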

The nature of data set [3]: Metabolic stability in Sprague-Dawley rat plasma assessed as compound remaining after 30 mins by LC-MS/MS analysis. Type of data set: ADME, cell-free. As to conditions: read-out: Stability. Put shortly:
as §1

The nature of data set [4]: Stability of the compound in simulated gastric fluid assessed as compound remaining at pH 1.5 after 60 mins by LC-MS/MS analysis. Type of data set: physicochemical. As to conditions: read-out: Stability. A digest of the protocol:
(§2)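 1 mM DMSO stock added to 0.01 M PBS (pH 7.4) or 0.05 M simulated gastric fluid without pepsin (pH 1.5 with HCl); incubated in hybridisation oven; aliquots at 0, 30, 60, 120 min quenched with ice-cold acetonitrile containing internal standard; parent remaining (%) measured.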

Data set [5] is described as follows: Solubility of the compound in phosphate buffer saline at pH 7.4 after 90 mins by HPLC analysis. Format: physicochemical. Put shortly:
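DMSO stock (20 mM) diluted 2 µL into 198 µL PBS 0.01 M pH 7.4 or pepsin-free SGF 0.05 M pH 1.5, duplicate wells, shaken 90 min at 300 rpm. Filtrates analysed by HPLC with photodiode-array detection against seven-point standards (1–200 µM).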

The target in data set [6] is T1, Prostaglandin G/H synthase 2 (Homo sapiens, UniProt P35354).
T1 sequence (P35354 whole entry): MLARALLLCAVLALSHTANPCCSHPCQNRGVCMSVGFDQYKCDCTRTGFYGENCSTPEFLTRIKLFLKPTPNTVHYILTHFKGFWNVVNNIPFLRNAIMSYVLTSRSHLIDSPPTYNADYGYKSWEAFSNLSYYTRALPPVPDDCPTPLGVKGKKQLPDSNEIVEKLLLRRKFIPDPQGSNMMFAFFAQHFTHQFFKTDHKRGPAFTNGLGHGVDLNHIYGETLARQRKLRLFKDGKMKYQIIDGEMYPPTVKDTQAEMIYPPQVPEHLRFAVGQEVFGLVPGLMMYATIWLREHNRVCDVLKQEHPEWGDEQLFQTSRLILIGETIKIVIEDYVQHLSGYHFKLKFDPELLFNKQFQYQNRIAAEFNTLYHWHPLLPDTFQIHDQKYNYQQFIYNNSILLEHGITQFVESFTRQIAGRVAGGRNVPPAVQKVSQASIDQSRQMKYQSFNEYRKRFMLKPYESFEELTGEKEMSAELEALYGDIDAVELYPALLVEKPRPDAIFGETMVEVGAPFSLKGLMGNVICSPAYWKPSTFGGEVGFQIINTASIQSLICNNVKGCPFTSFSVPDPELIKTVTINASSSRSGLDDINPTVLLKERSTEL
More on the design: species or system Blood.

The subject of the next data set is Liver. In words: Induction of nitric oxide production in Wistar rat liver homogenate assessed as nitrite level at 1 mM after 1 to 150 mins. Format: functional, tissue-based.
In data set [7] the test system is Mus musculus. In words: Analgesic activity in po dosed Swiss albino mouse assessed as reduction of acetic acid-induced writhing measured every 10 mins after 5 mins of administration. Format: functional, organism-based. Put shortly:
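Male Swiss albino mice (23–25 g), compound given orally in CMC vehicle; writhing induced by 0.6% acetic acid (10 mL/kg) ip. Stretching movements counted for 10 min, starting 5 min after administration; percent reduction versus CMC-treated animals.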

The subject of data set [8] is Mus musculus. Put plainly: Antiinflammatory activity in Swiss albino mouse assessed as reduction in carrageenan-induced paw edema at 20 mg/kg, po relative to control. Format: functional. Set-up: scale not given: the % may be the effect or the level left. A digest of the protocol:
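Intraplantar carrageenan, compound po in CMC; volume of right hind paw measured 4 h after carrageenan injection and compared with saline/carrageenan-treated controls; percent oedema reduction.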

Data set [9] has as its system Mus musculus. Put plainly: Antihyperalgesic activity in Swiss albino mouse assessed as reduction in carrageenan-induced inflammation at 40 mg/kg, po after 30 mins relative to control. Format: functional. More on the design: scale not given: the % may be the effect or the level left.
Data set [10] relates to Mus musculus. In words: Antihyperalgesic activity in Swiss albino mouse assessed as reduction in carrageenan-induced inflammation at 20 mg/kg, po after 90 mins relative to control. Type of data set: functional. Set-up: scale not given: the % may be the effect or the level left.
In data set [11] the test system is Mus musculus. Put plainly: Antihyperalgesic activity in Swiss albino mouse assessed as reduction in carrageenan-induced inflammation at 20 mg/kg, po after 120 mins relative to control. Format: functional. More on the design: scale not given: the % may be the effect or the level left.
Data set [12] deals with Mus musculus. Put plainly: Antihyperalgesic activity in Swiss albino mouse assessed as reduction in carrageenan-induced inflammation at 20 mg/kg, po after 30 mins relative to control. Set-up: scale not given: the % may be the effect or the level left. Format: functional.
In another data set the test system is Thoracic aorta. Put plainly: Ex vivo vasorelaxant activity in Wistar rat endothelium thoracic aortic ring assessed as reduction of KCl-induced contraction. Type of data set: functional, tissue-based. Put shortly: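 Endothelium-denuded thoracic aortic rings from male Wistar rats (250–350 g) in oxygenated Tyrode-type buffer at 37 °C, isometric tension recording. Rings precontracted with 30 mM KCl, then 3-fold increasing compound concentrations (1 nM–10 µM) added, also with 1 µM ODQ preincubated. Emax as % of KCl tone; pIC50; mean ± SE of 6–10 experiments.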

The target of data set [13] is T2, Prostaglandin G/H synthase 2 (Mus musculus) (UniProt Q05769).
T2 sequence (whole entry): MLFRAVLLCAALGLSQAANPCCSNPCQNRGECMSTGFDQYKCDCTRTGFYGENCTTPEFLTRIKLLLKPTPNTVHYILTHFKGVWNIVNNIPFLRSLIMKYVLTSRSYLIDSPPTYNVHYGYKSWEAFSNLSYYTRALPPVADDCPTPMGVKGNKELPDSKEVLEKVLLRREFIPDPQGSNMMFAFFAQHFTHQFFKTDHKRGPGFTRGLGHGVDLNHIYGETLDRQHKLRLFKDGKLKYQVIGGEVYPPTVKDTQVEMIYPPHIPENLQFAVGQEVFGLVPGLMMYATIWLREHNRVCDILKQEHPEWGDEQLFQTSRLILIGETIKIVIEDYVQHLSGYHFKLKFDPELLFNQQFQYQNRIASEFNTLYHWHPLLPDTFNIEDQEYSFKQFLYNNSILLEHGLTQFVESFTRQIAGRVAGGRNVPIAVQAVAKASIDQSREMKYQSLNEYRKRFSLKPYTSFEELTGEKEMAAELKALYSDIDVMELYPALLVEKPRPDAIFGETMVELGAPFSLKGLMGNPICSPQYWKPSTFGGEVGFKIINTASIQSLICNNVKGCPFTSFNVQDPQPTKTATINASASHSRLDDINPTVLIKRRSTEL
In words: Inhibition of LPS-induced COX-2 in mouse J774 cells using arachidonic acid as substrate assessed as inhibition of prostaglandin E2 production at 10 uM preincubated for 15 mins followed by substrate addition measured after 30 mins by RIA. Type of data set: cell-based.

The nature of data set [14]: Stability of the compound in phosphate buffer saline assessed as compound remaining at pH 7.4 after 60 mins by LC-MS/MS analysis. As to conditions: read-out: Stability. Type of data set: physicochemical. A digest of the protocol: as §2

Structures are written as SMILES.

Turning to `Cc1c(CC(=O)NCCO[N+](=O)[O-])cc(-c2ccc(S(C)(=O)=O)cc2)n1-c1ccc(F)cc1`, the bioavailability in [1] came out at 24%. Further, in [2], the remaining at 2 h was 100%. The remaining at 0.5 h in data set [3] worked out at 100%. The remaining at 1 h in [4] and in data set [14] was 100% in each case. In addition, the solubility at 1.5 h in data set [5] was > 200 µM. For the same molecule, the IC50 in [6] was 1.7 µM; in the data set with Thoracic aorta, 4.9 µM. The Activity with Liver was 27 µM; with Mus musculus [7], “Dose-dependent effect”; in the data set with Mus musculus [8], 4%; in the data set on Mus musculus [9], 32%; in the data set with Mus musculus [10], 20%; in the data set with Mus musculus [11], 0%. Besides, in the data set on Mus musculus [12], the Activity turned out to be 28%. For the same molecule, the inhibition in data set [13] came to 100%.
